The nature of data set [1]: Cmax in Sprague-Dawley rat at 5 mg/kg, po by LC-MS/MS analysis. It is filed as ADME, organism-based. Also noted: dose 5 mg/kg, route oral. To be noted: in vivo. The method in brief: (§1)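 Male Sprague-Dawley rats (n = 2 or 3) dosed orally at 5 mg/kg in saline or water (5 mL/kg). Blood taken from the subclavian vein at 0.5, 1, 2, 4, 6 and 8 h; plasma separated by centrifugation, stored at -20 °C, and drug levels measured by LC-MS/MS. Values are mean ± SD (n = 3) or the average of two experiments.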

A short description of data set [2]: Membrane permeability in MDCK cells at 50 uM after 60 mins by LC-MS/MS analysis. It is filed as ADME, cell-based, Canis lupus familiaris. As to conditions: dog, read-out: permeability.
The test system of data set [3] is Rattus norvegicus. The data set can be described thus: Cardiotoxicity in Sprague-Dawley rat assessed as increase in heart beat rate at 3 mg/kg, iv after 30 mins (reference value: 1.8 +/- 0.9%). It is filed as toxicity, organism-based. To be noted: in vivo, 0.5 h.
The target of data set [4] is T1, Alpha-1B adrenergic receptor (Homo sapiens, UniProt P35368).
T1 sequence (P35368 whole entry): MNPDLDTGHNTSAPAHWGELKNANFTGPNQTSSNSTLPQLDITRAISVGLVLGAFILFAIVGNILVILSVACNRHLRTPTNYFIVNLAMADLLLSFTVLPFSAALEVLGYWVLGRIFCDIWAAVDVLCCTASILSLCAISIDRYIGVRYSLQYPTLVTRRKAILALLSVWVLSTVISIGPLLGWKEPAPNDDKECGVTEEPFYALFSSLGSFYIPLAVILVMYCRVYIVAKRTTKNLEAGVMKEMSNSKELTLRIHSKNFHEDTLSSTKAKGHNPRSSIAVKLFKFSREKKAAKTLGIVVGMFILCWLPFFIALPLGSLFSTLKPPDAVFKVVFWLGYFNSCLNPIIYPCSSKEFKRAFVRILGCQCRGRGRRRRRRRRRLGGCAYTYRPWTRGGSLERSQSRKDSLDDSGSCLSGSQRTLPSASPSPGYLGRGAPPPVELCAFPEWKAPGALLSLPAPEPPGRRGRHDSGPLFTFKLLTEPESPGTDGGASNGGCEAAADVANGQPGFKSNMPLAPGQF
The data set can be described thus: Agonist activity at recombinant human alpha1B adrenergic receptor expressed in HEK293 cells after 6 hrs by NFAT-luciferase reporter gene assay. It is filed as cell-based. For orientation: A reporter such as luciferase makes a cellular process visible.

A further data set has as its target T2, CYP2B6 (Homo sapiens, UniProt P20813).
T2 sequence (P20813 whole entry): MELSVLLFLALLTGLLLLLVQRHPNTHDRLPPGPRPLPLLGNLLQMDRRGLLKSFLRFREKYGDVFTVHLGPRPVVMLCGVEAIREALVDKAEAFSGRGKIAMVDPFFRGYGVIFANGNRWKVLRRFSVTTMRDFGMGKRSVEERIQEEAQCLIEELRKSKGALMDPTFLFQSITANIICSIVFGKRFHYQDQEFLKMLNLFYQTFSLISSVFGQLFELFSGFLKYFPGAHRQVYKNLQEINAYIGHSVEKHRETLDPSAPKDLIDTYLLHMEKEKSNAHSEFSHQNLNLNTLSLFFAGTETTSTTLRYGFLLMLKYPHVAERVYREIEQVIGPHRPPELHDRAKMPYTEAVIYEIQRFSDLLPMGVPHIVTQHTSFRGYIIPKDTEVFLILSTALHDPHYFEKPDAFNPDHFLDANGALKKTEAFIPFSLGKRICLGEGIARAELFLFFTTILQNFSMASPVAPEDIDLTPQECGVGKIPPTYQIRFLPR
The data set can be described thus: Inhibition of CYP2B6 (unknown origin) at 10 uM relative to control. It is filed as ADME.

The nature of data set [5]: AUC in Sprague-Dawley rat at 5 mg/kg, po by LC-MS/MS analysis. The class given is ADME, organism-based. To be noted: in vivo. The method in brief:
as §1

Data set [6] addresses T3, Beta-3 adrenergic receptor (Homo sapiens, UniProt P13945). Description: Intrinsic activity at recombinant human beta3 adrenergic receptor expressed in CHO cells assessed as accumulation of cyclic AMP after 30 mins relative to isoproterenol. It is filed as cell-based.
Target sequence in this assay (P13945 whole entry, looked up): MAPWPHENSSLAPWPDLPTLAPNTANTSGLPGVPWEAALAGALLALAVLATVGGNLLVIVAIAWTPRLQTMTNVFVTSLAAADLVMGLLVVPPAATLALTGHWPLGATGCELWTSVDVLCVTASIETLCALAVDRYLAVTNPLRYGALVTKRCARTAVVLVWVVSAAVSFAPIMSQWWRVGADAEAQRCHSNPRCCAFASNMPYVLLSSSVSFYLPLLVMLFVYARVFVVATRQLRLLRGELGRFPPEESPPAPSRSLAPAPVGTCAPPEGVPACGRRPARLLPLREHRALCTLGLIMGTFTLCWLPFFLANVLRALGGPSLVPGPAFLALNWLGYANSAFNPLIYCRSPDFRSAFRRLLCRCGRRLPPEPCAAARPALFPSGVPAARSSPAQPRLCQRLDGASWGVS
Data set [7] can be described thus: Solubility of the compound at pH 6.8 buffer solution after 18 hrs by HPLC analysis. The class given is physicochemical.
Data set [8] in a line: Half life in Sprague-Dawley rat at 5 mg/kg, po by LC-MS/MS analysis. The class given is ADME, organism-based. To be noted: in vivo. The method in brief:
as §1

For data set [9], the system named is Rattus norvegicus. Description: Cardiotoxicity in Sprague-Dawley rat assessed as decrease in heart beat rate at 3 mg/kg, iv after 30 mins (reference value: 4.5 +/- 0.8%). It is filed as toxicity, organism-based. Also noted: scale not given: the % may be the effect or the level left. To be noted: in vivo, 0.5 h.
Data set [10] in a line: Intrinsic clearance in Sprague-Dawley rat liver microsomes at 0.5 uM in presence of NADPH by LC-MS/MS analysis. As to conditions: […]. The class given is ADME, microsome. The method in brief: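 Pooled male Sprague-Dawley rat liver microsomes (0.5 mg/mL final) in 100 mM Tris-HCl pH 7.4 with NADPH-regenerating mix plus UDP-GA, test compound 0.5 µM, 20 min at 37 °C. Acetonitrile stop, LC-MS/MS. CLint,u is scaled with 44.8 mg protein/g liver and 40.0 g liver/kg, and corrected by fu from ultracentrifugation (160,000g, 16 h, 37 °C).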
A general note: Liver microsomes are a subcellular fraction often used to study metabolism.

The target in data set [11] is T3, Beta-3 adrenergic receptor. The data set can be described thus: Agonist activity at recombinant human beta3 adrenergic receptor expressed in CHO cells assessed as accumulation of cyclic AMP after 30 mins. The class given is cell-based.
Target sequence in this assay (P13945 whole entry): as the sequence (P13945 whole entry, looked up) above
The species named for the next data set is Homo sapiens. The data set can be described thus: Selectivity ratio of EC50 for recombinant human alpha1A adrenergic receptor to EC50 for recombinant human beta3 adrenergic receptor.
Data set [12] has as its target Beta-2 adrenergic receptor (Homo sapiens, UniProt P07550). Description: Intrinsic activity at recombinant human beta2 adrenergic receptor assessed as accumulation of cyclic AMP after 30 mins relative to isoproterenol.
The target in a further data set is T4, CYP1A2 (Homo sapiens, UniProt P05177).
T4 sequence (P05177 whole entry): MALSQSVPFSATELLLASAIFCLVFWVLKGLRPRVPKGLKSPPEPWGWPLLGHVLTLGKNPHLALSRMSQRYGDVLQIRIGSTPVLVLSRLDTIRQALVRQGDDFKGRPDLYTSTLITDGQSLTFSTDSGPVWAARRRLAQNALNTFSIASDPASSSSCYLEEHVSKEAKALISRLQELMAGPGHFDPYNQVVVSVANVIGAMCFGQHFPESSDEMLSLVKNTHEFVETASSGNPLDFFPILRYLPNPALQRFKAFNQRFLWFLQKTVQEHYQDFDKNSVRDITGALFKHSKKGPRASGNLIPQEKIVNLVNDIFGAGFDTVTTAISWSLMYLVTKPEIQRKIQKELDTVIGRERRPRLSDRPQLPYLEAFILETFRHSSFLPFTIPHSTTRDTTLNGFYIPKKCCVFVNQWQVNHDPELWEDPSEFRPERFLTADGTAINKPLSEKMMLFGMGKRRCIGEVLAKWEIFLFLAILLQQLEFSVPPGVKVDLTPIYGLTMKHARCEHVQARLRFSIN
Description: Inhibition of CYP1A2 (unknown origin) at 10 uM relative to control. The class given is ADME.

The nature of data set [13]: Intrinsic clearance in human liver microsomes at 1 uM in presence of NADPH by LC-MS/MS analysis. It is filed as ADME, microsome. As to conditions: […]. Summed up:
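Pooled mixed-gender human liver microsomes (0.5 mg/mL) in 100 mM potassium phosphate pH 7.4 with NADPH-regenerating mix plus UDP-GA, test compound 1 µM, 15 min at 37 °C. Acetonitrile stop, LC-MS/MS. k from the remaining fraction. CLint,u is scaled with 48.8 mg protein/g liver and 25.7 g liver/kg, and corrected by fu from equilibrium dialysis (1 µM, 0.5 mg/mL, 6 h, 37 °C).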

Converted amounts (≈) assume the structure as drawn. Bounds are passed on as bounds.

Sequence of Beta-2 adrenergic receptor (P07550 whole entry): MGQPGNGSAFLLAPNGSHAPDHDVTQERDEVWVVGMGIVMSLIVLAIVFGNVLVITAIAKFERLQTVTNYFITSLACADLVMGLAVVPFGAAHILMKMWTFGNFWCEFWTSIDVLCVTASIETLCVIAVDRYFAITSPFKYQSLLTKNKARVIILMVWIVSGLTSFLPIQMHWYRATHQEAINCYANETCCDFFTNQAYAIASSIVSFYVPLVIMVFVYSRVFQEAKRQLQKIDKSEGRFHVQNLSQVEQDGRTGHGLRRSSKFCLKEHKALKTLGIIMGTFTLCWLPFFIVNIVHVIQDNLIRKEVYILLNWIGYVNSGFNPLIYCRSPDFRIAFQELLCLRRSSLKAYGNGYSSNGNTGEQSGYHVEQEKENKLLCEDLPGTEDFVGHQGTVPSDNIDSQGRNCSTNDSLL

As to `Cc1n[nH]c2cc(OCCNC[C@H](O)c3cccc(NS(=O)(=O)C4CCC4)c3)ccc12`, the highest level in data set [1] (Cmax) was 119 ng/mL. Also, in data set [2], the Papp at 1 h, 50 µM was 5 ×10⁻⁶ cm/s. Also, the Activity was 5.8% in the data set with Rattus norvegicus [3] and 0.9% with Rattus norvegicus [9]. The EC50 (in general, the midpoint of the concentration-response curve) was over 10000 nM in data set [4] and 18 nM in data set [11]. The inhibition at 10 µM on CYP2B6 and at CYP1A2 was under 34% each time. Moreover, the exposure (AUC) (commonly the area under the concentration-time curve, a measure of exposure) in data set [5] came to 312 ng·h/mL. Besides, the Intrinsic activity in [6] was found to be 105%. Further, in [7], the solubility (as a rule, how much of the substance goes into solution per volume) at 18 h was 278 µM (≈ 124 µg/mL). For the same molecule, in data set [8], the half-life (in general, the time needed for the level to fall by half in the phase considered) was 3.01 h. Besides, the CLint scaled at 0.5 µM in data set [10] turned out to be 52 mL/min/kg. The Ratio EC50 in the data set listed under Homo sapiens was over 556. For the same molecule, the Emax – broadly, the size of the effect at its maximum, as opposed to the concentration needed – at 0.5 h in [12] is 4%. Moreover, the CLint scaled at 1 µM in data set [13] amounted to 57 mL/min/kg.
